Results published in ChEMBL document CHEMBL1135535, “Discovery and optimization of a series of carbazole ureas as NPY5 antagonists for the treatment of obesity” (J Med Chem, 2002).

How the values were obtained:
[1] = target: T1, Neuropeptide Y receptor type 5 (Homo sapiens, UniProt Q15761); test: Binding affinity to the human Neuropeptide Y receptor Y5 (NPY5)
T1 sequence (Q15761 whole entry): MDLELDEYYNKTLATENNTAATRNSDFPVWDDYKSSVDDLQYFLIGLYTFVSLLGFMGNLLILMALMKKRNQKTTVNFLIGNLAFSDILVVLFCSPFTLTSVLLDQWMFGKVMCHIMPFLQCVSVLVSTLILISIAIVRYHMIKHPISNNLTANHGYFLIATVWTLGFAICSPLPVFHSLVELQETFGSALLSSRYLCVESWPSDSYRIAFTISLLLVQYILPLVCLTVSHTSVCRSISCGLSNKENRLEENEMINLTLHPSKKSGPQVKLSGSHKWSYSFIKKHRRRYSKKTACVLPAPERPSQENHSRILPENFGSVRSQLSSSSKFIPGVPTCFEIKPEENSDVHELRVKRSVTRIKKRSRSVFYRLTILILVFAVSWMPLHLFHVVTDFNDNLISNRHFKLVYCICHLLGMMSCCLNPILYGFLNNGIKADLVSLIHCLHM
Outline: (§1)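 Membranes from Hi5 insect cells infected 48 h with baculovirus carrying rat or human NPY-5 receptor, prepared by sonication in hypotonic Tris/EDTA/sucrose buffer and harvested on a 41% sucrose cushion. 0.01 µCi [125I]PYY incubated with membranes and compound in HEPES buffer (CaCl2, MgCl2, 0.5% BSA, pH 7.4) for 2 h at room temperature. Filtered onto PEI-treated GF/C plates, then scintillation counted.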

Salmonella typhimurium [2] = test: Ames activity in TA 98+S9, expressed as maximum fold increase in mutation frequency; assay type: functional, Salmonella enterica subsp. enterica serovar Typhimurium
Outline: (§2)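 Salmonella typhimurium TA98 plate incorporation assay with S9 mix. The S9 is the postmitochondrial fraction of livers from Aroclor 1254-treated Sprague–Dawley rats, supplemented with cofactors for NADPH generation. Tested across 6–2000 μg/plate. The value is the maximum increase in mutation frequency relative to background across that dose range.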

Salmonella typhimurium [3] = test: Ames activity in TA 98+S9, expressed as maximum fold increase in mutation frequency; NI means no increase; assay type: functional, organism-based; conditions: Salmonella enterica subsp. enterica serovar Typhimurium; outline: as §2
[4] = Clearance level at a dose 10 umol/kg administered intravenously; assay type: ADME, organism-based; conditions: in vivo, iv
[5] = Bioavailability of compound at a dose 30 umol/kg administered orally; assay type: ADME, organism-based; conditions: eutheria, in vivo, po, at 30 µmol/kg
[6] = Volume of distribution of compound at a dose 10 umol/kg was administered intravenously; assay type: ADME, organism-based; conditions: in vivo, iv, read-out: Vss
[7] = Half-life of compound at a dose 30 umol/kg administered orally; assay type: ADME, organism-based; conditions: in vivo, po
[8] = Half-life of compound at a dose 10 umol/kg was administered intravenously; assay type: ADME, organism-based; conditions: in vivo, iv
[9] = Tmax of compound at a dose 30 umol/kg administered orally; assay type: ADME, organism-based; conditions: in vivo, po
[10] = Maximum concentration of compound at a dose 30 umol/kg administered orally; assay type: ADME, organism-based; parameters: dose 30 umol/kg, route oral; conditions: in vivo, po
[11] = target: T1, Neuropeptide Y receptor type 5; test: Compound was evaluated for functional antagonism of Neuropeptide Y receptor Y5 activity in cellular Ca flux
[12] = target: T1, Neuropeptide Y receptor type 5; test: The compound was evaluated in vitro for: human Neuropeptide Y receptor Y5 functional antagonism
[13] = Percent inhibition of 5-HT2b and adenosine transport at 10 uM Y1, Y2, Y4 and 80 other receptors at > 10 uM; assay type: functional
Outline: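 Selectivity screen with compound tested at 10 µM for binding to 5HT2b receptor and for inhibition of adenosine transport. Y1, Y2, Y4 and 80 other receptors were also screened. Human Y1, Y2 and Y4 membranes came from SK-N-MC cells, KAN-TS cells and stable Y4-expressing CHO cells, using the [125I]PYY filtration binding format.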

Rattus norvegicus [14] = test: Concentration of compound in rat CSF after oral dosing at 2 mg/kg after 90 min; assay type: functional, organism-based; parameters: dose 2 mg/kg
Outline: (§3)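 Single oral dose of 2 mg/kg to rats. Plasma, whole brain and CSF concentrations were measured at 90 min.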

Rattus norvegicus [15] = test: Concentration of compound in rat whole brain after oral dosing at 2 mg/kg after 90 min; assay type: functional, organism-based; parameters: dose 2 mg/kg; outline: as §3
Rattus norvegicus [16] = test: Concentration of compound in rat plasma after oral dosing at 2 mg/kg after 90 min; assay type: functional, organism-based; parameters: dose 2 mg/kg; outline: as §3
Salmonella typhimurium [17] = test: Mutagenicity (Ames activity) for Salmonella Typhimurium TA100 in the presence of rat liver S9 mix, at 100 ug/plate conc.; assay type: functional, Salmonella enterica subsp. enterica serovar Typhimurium
Outline: (§4)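 Ames plate incorporation assay with S. typhimurium TA98 and TA100, run as described by Maron and Ames. Metabolic activation used S9 mix from livers of Aroclor 1254-treated Sprague–Dawley rats with an NADPH-generating cofactor system. Test substance given at 3.3–100 µg/plate. Read-out was revertant colonies per plate against a solvent control.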

Salmonella typhimurium [18] = test: Mutagenicity (Ames activity) for Salmonella Typhimurium TA100 in the presence of rat liver S9 mix, at 10 ug/plate conc.; assay type: functional, Salmonella enterica subsp. enterica serovar Typhimurium; outline: as §4
Salmonella typhimurium [19] = test: Mutagenicity (Ames activity) for Salmonella Typhimurium TA100 in the presence of rat liver S9 mix, at 3.3 ug/plate conc.; assay type: functional, Salmonella enterica subsp. enterica serovar Typhimurium; outline: as §4
Salmonella typhimurium [20] = test: Mutagenicity (Ames activity) for Salmonella Typhimurium TA100 in the presence of rat liver S9 mix, at 33 ug/plate conc.; assay type: functional, Salmonella enterica subsp. enterica serovar Typhimurium; outline: as §4
Salmonella typhimurium [21] = test: Mutagenicity (Ames activity) for Salmonella Typhimurium TA98 in the presence of rat liver S9 mix, at 100 ug/plate conc.; assay type: functional, Salmonella enterica subsp. enterica serovar Typhimurium; outline: as §4
Salmonella typhimurium [22] = test: Mutagenicity (Ames activity) for Salmonella Typhimurium TA98 in the presence of rat liver S9 mix, at 10 ug/plate conc.; assay type: functional, Salmonella enterica subsp. enterica serovar Typhimurium; outline: as §4
Salmonella typhimurium [23] = test: Mutagenicity (Ames activity) for Salmonella Typhimurium TA98 in the presence of rat liver S9 mix, at 3.3 ug/plate conc.; assay type: functional, Salmonella enterica subsp. enterica serovar Typhimurium; outline: as §4
Salmonella typhimurium [24] = test: Mutagenicity (Ames activity) for Salmonella Typhimurium TA98 in the presence of rat liver S9 mix, at 33 ug/plate conc.; assay type: functional, Salmonella enterica subsp. enterica serovar Typhimurium; outline: as §4
[25] = Half life in rat was reported; assay type: ADME, organism-based; conditions: in vivo
Outline: (§5)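 Rats received a DMA:PEG:H2O 1:1:1 solution, iv at 10 µmol/kg and po at 30 µmol/kg. Half-life, Vss, clearance, Cmax, Tmax and oral bioavailability were derived from plasma levels.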

[26] = target: T1, Neuropeptide Y receptor type 5; test: In vitro human Neuropeptide Y receptor Y5 functional antagonism (reporter gene assay)
[27] = target: T2, Neuropeptide Y receptor type 5 (Rattus norvegicus, UniProt Q63634); test: Binding affinity against rat Neuropeptide Y receptor Y5; outline: as §1
T2 sequence (Q63634 whole entry): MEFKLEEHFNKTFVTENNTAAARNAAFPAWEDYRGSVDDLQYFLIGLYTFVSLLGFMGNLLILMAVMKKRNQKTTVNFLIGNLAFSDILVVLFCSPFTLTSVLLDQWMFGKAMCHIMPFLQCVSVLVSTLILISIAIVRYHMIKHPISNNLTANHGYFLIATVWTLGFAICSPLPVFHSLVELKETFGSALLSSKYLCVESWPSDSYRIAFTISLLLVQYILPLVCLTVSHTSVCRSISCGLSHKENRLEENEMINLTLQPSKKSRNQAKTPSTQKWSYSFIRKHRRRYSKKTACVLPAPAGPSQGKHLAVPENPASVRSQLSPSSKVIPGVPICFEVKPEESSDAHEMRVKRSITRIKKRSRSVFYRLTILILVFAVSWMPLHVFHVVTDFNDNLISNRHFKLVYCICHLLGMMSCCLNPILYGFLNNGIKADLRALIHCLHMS

[28] = Bioavailability in rat; assay type: ADME, organism-based; conditions: in vivo, read-out: Bioavailabiility; outline: as §5
[29] = Compound was evaluated for functional antagonism of NPY activity in cellular Ca flux

O=C(Nc1ccc2c(c1)c1ccccc1n2C1CCOC1)N1CCOCC1 (configuration not stated)
IC50 [1]: 40 nM

CN(C)S(=O)(=O)n1c2ccccc2c2cc(NC(=O)CCc3ccncc3)ccc21
IC50 [1]: 8 nM

CC(C)n1c2ccccc2c2cc(NC(=O)N3CCOCC3)ccc21
IC50 [1]: 2 nM

CCn1c2ccccc2c2c(NC(=O)CCc3ccncc3)cccc21
IC50 [1]: > 10000 nM

CN(C)S(=O)(=O)n1c2ccccc2c2cc(N)ccc21
Max fold increase (Salmonella typhimurium [2]): 39

Cc1c(N)ccc2c1c1ccccc1n2C(C)C
NI (Salmonella typhimurium [3]): no increase

CC(C)(C)Cn1c2ccccc2c2cc(N)ccc21
Mutation frequency (Salmonella typhimurium [2]): 5

CN(C)S(=O)(=O)n1c2ccccc2c2cc(NC(=O)N3CCOCC3)ccc21
IC50 [1]: 350 nM

CCn1c2ccccc2c2cc(CNC(=O)Cc3ccncc3)ccc21
IC50 [1]: 3400 nM

CCn1c2ccccc2c2cc(CC(=O)NCc3ccncc3)ccc21
IC50 [1]: 2250 nM

Cc1c(NC(=O)N2CCOCC2)ccc2c1c1ccccc1n2C(C)C
clearance [4]: 1.33 mL/min/kg
bioavailability [5]: 76%
Vd [6]: 0.41 L/kg
half-life [7]: 6.4 h
half-life [8]: 3.7 h
Tmax [9]: 1 h
Cmax [10]: 35 µM
IC50 [1]: 3 nM
IC50 [11]: 6 nM
IC50 [12]: 37 nM
inhibition [13]: 70%

O=C(CSc1ccncc1)Nc1ccc(C(=O)c2ccccc2)cc1
IC50 [1]: 350 nM

CCn1c2ccccc2c2cc(NC(=O)N3CCOCC3)ccc21
IC50 [1]: 7 nM
Concentration (Rattus norvegicus [14]): 17 nM
Concentration (Rattus norvegicus [15]): 500 nM
Concentration (Rattus norvegicus [16]): 740 nM

CCn1c2ccccc2c2cccc(NC(=O)CCc3ccncc3)c21
IC50 [1]: 440 nM

Cc1cc2c(cc1N)c1ccccc1n2C(C)C
Mutation frequency (Salmonella typhimurium [2]): 3

Cc1c(NC(=O)N2CCOCC2)cc(C)c2c1c1ccccc1n2C(C)C
IC50 [1]: 710 nM

CC(C)n1c2ccccc2c2c(F)c(N)c(F)cc21
Mutation frequency (Salmonella typhimurium [2]): 2

CS(=O)(=O)n1c2ccccc2c2cc(N)ccc21
Max fold increase (Salmonella typhimurium [2]): 35

CC(C)n1c2ccc(F)cc2c2cc(NC(=O)N3CCOCC3)ccc21
IC50 [1]: 3 nM

CCn1c2ccccc2c2cc(N)ccc21
Revertant colonies per plate (Salmonella typhimurium [17]): 483
Revertant colonies per plate (Salmonella typhimurium [18]): 358
Revertant colonies per plate (Salmonella typhimurium [19]): 192
Revertant colonies per plate (Salmonella typhimurium [20]): 466
Mutation frequency (Salmonella typhimurium [2]): 43
Revertant colonies per plate (Salmonella typhimurium [21]): 897
Revertant colonies per plate (Salmonella typhimurium [22]): 1416
Revertant colonies per plate (Salmonella typhimurium [23]): 623
Revertant colonies per plate (Salmonella typhimurium [24]): 1227

Cc1cccc2c3cc(N)ccc3n(C(C)C)c12
Mutation frequency (Salmonella typhimurium [2]): 6

Cc1cc2c(c(C)c1N)c1ccccc1n2C(C)C
NI (Salmonella typhimurium [3]): no increase

CC(C)n1c2ccccc2c2cc(N)c(Cl)cc21
Mutation frequency (Salmonella typhimurium [2]): 43

CC(C)n1c2ccc(N)cc2c2cc(F)ccc21
Mutation frequency (Salmonella typhimurium [2]): 15

Cn1c2ccccc2c2cc(NC(=O)CCc3ccncc3)ccc21
IC50 [1]: 33 nM

CC(C)n1c2ccccc2c2cc(N)ccc21
Mutation frequency (Salmonella typhimurium [2]): 3

CCn1c2ccccc2c2ccc(NC(=O)CCc3ccncc3)cc21
IC50 [1]: 800 nM

CCn1c2ccccc2c2cc(N(C)C(=O)CCc3ccncc3)ccc21
IC50 [1]: 2200 nM

O=C(CCc1ccncc1)Nc1ccc2[nH]c3ccccc3c2c1
IC50 [1]: 230 nM

O=C(CCc1ccncc1)Nc1ccc(C(=O)c2ccccc2)cc1
IC50 [1]: 300 nM

CC(C)n1c2ccccc2c2cc(NC(=O)CCc3ccncc3)ccc21
IC50 [1]: 1 nM

CC(C)n1c2ccccc2c2c(F)c(NC(=O)N3CCOCC3)c(F)cc21
IC50 [1]: 12 nM

Cc1cc2c(c(C)c1NC(=O)N1CCOCC1)c1ccccc1n2C(C)C
IC50 [1]: 390 nM

Nc1ccc2c(c1)c1ccccc1n2C1CCOC1 (configuration not stated)
Mutation frequency (Salmonella typhimurium [2]): 66

CC(C)(C)Cn1c2ccccc2c2cc(NC(=O)N3CCOCC3)ccc21
IC50 [1]: 78 nM

Cc1c(N)cc(C)c2c1c1ccccc1n2C(C)C
NI (Salmonella typhimurium [3]): no increase

CCOc1c(N)ccc2c1c1ccccc1n2C(C)C
NI (Salmonella typhimurium [3]): no increase

CCn1c2ccccc2c2cc(NC(=O)CCc3ccncc3)ccc21
half-life [25]: 0.25 h
IC50 [1]: 2 nM
IC50 [26]: 11 nM
IC50 [27]: 7 nM
bioavailability [28]: 1%
IC50 [29]: 2 nM

CS(=O)(=O)n1c2ccccc2c2cc(NC(=O)N3CCOCC3)ccc21
IC50 [1]: 15 nM

Cc1cccc2c3cc(NC(=O)N4CCOCC4)ccc3n(C(C)C)c12
IC50 [1]: 2 nM

CS(=O)(=O)n1c2ccccc2c2cc(NC(=O)CCc3ccncc3)ccc21
IC50 [1]: 1 nM

CC(C)c1c(NC(=O)N2CCOCC2)ccc2c1c1ccccc1n2C(C)C
IC50 [1]: 770 nM

CC(=O)n1c2ccccc2c2cc(NC(=O)CCc3ccncc3)ccc21
IC50 [1]: 3 nM

CCn1c2ccccc2c2cc(C(=O)NCCc3ccncc3)ccc21
IC50 [1]: 700 nM

CCOc1c(NC(=O)N2CCOCC2)ccc2c1c1ccccc1n2C(C)C
IC50 [1]: 270 nM

CC(C)c1c(N)ccc2c1c1ccccc1n2C(C)C
NI (Salmonella typhimurium [3]): no increase
